Bioassay records from PubChem.
NSD2 inh – NSD2 histone methyltransferase inhibitors, primary screen, biochemical, AlphaScreen, single concentration, set 2; NSD2 peptide methylation, 120 min; inhibition, % at 12.5 µM; hit rate 0.54% among 310,000; in the data active means inhibition above about 50%
Casp6 inh – human caspase-6 inhibitors, primary screen, biochemical, VEID-R110 fluorescence, single point, set 2 | AID 686996, 2013 | purified caspase-6, Z-VEID-R110 cleavage fluorescence | hit rate 0.53% among 350,000 | inhibition, % at 12.5 µM;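 active means mean inhibition across replicates at least about 35%, with every replicate also reaching that limit, limit read from the data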
Target sequence (P55212 24-179 limits assumed): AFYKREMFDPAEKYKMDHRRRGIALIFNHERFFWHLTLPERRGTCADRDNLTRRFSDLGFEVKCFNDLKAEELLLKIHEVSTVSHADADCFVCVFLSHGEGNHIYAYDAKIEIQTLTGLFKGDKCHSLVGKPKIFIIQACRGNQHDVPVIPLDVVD
Target sequence (P55212 194-293 limits assumed): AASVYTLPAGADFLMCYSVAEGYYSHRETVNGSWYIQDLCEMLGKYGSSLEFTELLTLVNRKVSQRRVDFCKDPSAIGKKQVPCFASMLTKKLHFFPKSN
LEDGF integ inh – blockers of LEDGF/p75-dependent integrase strand transfer – biochemical, TR-FRET, high throughput, primary screen; HIV-1 integrase (with human LEDGF/p75); TR-FRET IN-LEDGF/p75 DNA integration, Eu/Cy5; inhibition, % at 3.7 µM; hit rate 0.64% among 370,000; AID 743269, 2014;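 active means inhibition above the screen-wide mean plus 3 SD, cut at about 13% in these data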;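 further: signal is the Cy5 over europium emission ratio at 671 and 618 nm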
TDP2 absorb – human TDP2 enzyme inhibitors, primary screen, biochemical, epi absorbance, recombinant enzyme; Tyrosyl-DNA phosphodiesterase 2 (Homo sapiens), O95551; T5PNP hydrolysis, p-nitrophenol absorbance 415 nm; inhibition, % at 12.8 µM; hit rate 0.34% among 370,000; AID 720702, 2013;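 active means inhibition above the mean of all tested compounds plus 3 SD, set per campaign, cut at about 25% in these data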
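Assay system: recombinant human TDP2 / Reagent: T5PNP substrate at 5 mM, a TopII-DNA adduct mimic / Measured by: epi absorbance from released p-nitrophenol / Evaluation: % inhibition relative to enzyme-containing and enzyme-free wells / Control set: enzyme-free and DMSO wells / Replicates: each compound tested once, singlicate / Schedule: enzyme reaction with compound for 2 h at 37 °C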
MBD2 DNA inh – inhibitors of MBD2 binding to methylated DNA, primary screen, biochemical, TR-FRET, DNA-binding domain, human. MBD2 binding to methylated oligonucleotide. inhibition, % at 4.4 µM. hit rate 0.31% among 370,000; in the data active means inhibition above about 13%
UHRF1 binding – UHRF1 methylated DNA binding inhibitors, primary screen, counter-screen for MBD2 inhibitor project, biochemical, TR-FRET, human UHRF1, single concentration; E3 ubiquitin-protein ligase UHRF1 (Homo sapiens), Q96T88; UHRF1 binding to methylated oligo; inhibition, % at 4.4 µM; hit rate 0.75% among 370,000; in the data active means inhibition above about 21%;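 further: UHRF1 SRA domain binding a hemimethylated CpG hairpin DNA probe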
Alpha artifact – AlphaScreen signal interference with preloaded methylated product, dose response, artefact control for NSD2 inhibitor project, biochemical, cherry-picked samples; shares compounds with NSD2 inh; hit rate 9.4% among 1,500; AC35, µM (highest dose often 10 µM); AlphaScreen artifact counterscreen, preloaded methylated H4 peptide; AID 1053174, 2014; call rule not given here
Hits are given with their value; – = inactive; · = no result shown. Most compounds without a hit are left out; they make up all but 1.9% or so of the library.

SMILES	NSD2 inh	Casp6 inh	LEDGF integ inh	TDP2 absorb	MBD2 DNA inh	UHRF1 binding	Alpha artifact
C[C@@H]1CCCCO[C@@H](CN(C)C(=O)Cc2ccccc2)[C@@H](C)CN([C@@H](C)CO)C(=O)c2cc(NC(=O)Nc3ccc4c(c3)OCO4)ccc2O1	·	–	·	·	·	·	·
O=C(CSc1nc2nn(-c3ccccc3)c(=O)c-2c2n1CCCCC2)c1ccc(O)c(O)c1	93.7	·	·	·	·	·	7.91µM
O=C(O)CN1C(=O)/C(=C\c2cc(Br)ccc2OCc2ccc(F)cc2)SC1=S	103.9	38.5	–	–	–	–	–
COC(=O)[C@H]1[C@H](CO)[C@H]2Cn3c(ccc(-c4ccc(F)cc4)c3=O)[C@H]2N1C	·	–	·	·	·	·	·
O=[N+]([O-])c1ccc(N/N=C/c2cccs2)nc1	52.4	–	–	–	–	–	–
CC1CCCC(C)N1C(=O)COC(=O)c1ccc([N+](=O)[O-])o1 (configuration not stated)	69	–	–	–	–	–	–
Cc1cccc(NC(=O)c2ccc(NS(=O)(=O)c3cccc4cccnc34)cc2)c1	53.0	–	–	–	–	–	–
COc1ccc(Nc2oc(COc3ccccc3OC)nc2C#N)cc1	51	–	–	–	–	–	–
CCN(CC)CCCN(Cc1cc2cc3c(cc2[nH]c1=O)OCO3)C(=S)NCCCOC	75	–	–	–	–	–	–
COc1ccccc1/C=C/C=N/n1c(-c2ccc(F)cc2)n[nH]c1=S	–	–	–	–	–	–	·
O=C(CC1C(=O)N(c2ccccc2)C(=S)N1c1ccccc1)c1ccc(Br)cc1 (configuration not stated)	50.4	–	–	–	–	–	–
COC1=C(Br)C(=O)c2nc(C)ccc2C1=O	186	95	65	25	–	39	–
C[C@H](CO)N1C[C@H](C)[C@H](CN(C)Cc2ccncc2)OCCCC[C@H](C)Oc2ccc(NS(=O)(=O)c3cn(C)cn3)cc2C1=O	·	–	·	·	·	·	·
O=C(/C=C/c1ccco1)Nc1scc(-c2ccccc2)c1C(=O)O	103.2	44.1	–	–	–	–	–
CC(C)(C)OC(=O)C[C@H]1C/C=C\C[C@@H](CC(=O)N[C@H](CO)Cc2ccccc2)C(=O)NC[C@H](c2ccccc2)OC1=O	·	–	–	–	–	–	·
NC(=O)c1ccc(-n2nnnc2SCC(=O)c2ccc(O)c(O)c2)cc1	89	–	–	–	–	–	–
CCOC(=O)c1c(S(=O)(=O)NCC(=O)Nc2ccccc2OC)c(C)n(C)c1C	–	–	–	–	–	–	·
CN1C(=O)c2cc(NC(=O)C3CC3)ccc2OC[C@@H]2O[C@@H](CC(=O)NCCc3ccncc3)CC[C@@H]21	·	–	·	·	·	·	·
COc1ccc(N/C=C2\CCc3ccccc3C2=O)cc1	95	–	–	–	–	–	–
CN1CCN(c2ccc(S(=O)(=O)N3CCOCC3)cc2NC(=O)COc2ccc(F)cc2Cl)CC1	185	–	–	–	–	–	–
Cc1ccccc1N=C1NC(=O)/C(=C/c2cccn2-c2cccc(C(=O)O)c2)S1	80.2	·	–	–	–	–	–
CC(C)NC(=O)N(C)C[C@@H]1Oc2ccc(NC(=O)C3CCCCC3)cc2C(=O)N([C@@H](C)CO)C[C@H]1C	·	–	·	·	·	·	·
Cc1cccc(NC(=O)CCN2CCCCC2)c1	66	–	–	–	–	–	–
Cc1cccc(C)c1NC(=O)c1ccc(-n2cnnn2)cc1	–	·	–	–	–	–	·
Cc1ccc(C(=O)NCCn2c(N)c(C#N)c3nc4ccccc4nc32)cc1	55	·	–	–	–	–	–
CCCCn1c(Cn2nc(C(=O)O)c3ccccc3c2=O)nc2cc(S(N)(=O)=O)ccc21	102.5	–	–	–	–	–	–
